According to ChEMBL document CHEMBL4689842, “EUbOPEN Chemogenomics Library wave 1” (2021):

Test system: U2OS
Test: Multiplex assay against U2OS
Format: toxicity, cell-based
Details: human
How it was run: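 Four dyes were applied at seeding to live cells: Hoechst33342, BioTracker Green Microtubule Cytoskeleton Dye, MitoTracker Red and Annexin V Alexa Fluor 680. Imaging after compound addition used a CQ1 microscope at 37°C and 5% CO2. CellPathfinder machine-learning gating then sorted cells into Hoechst high-intensity objects or normal cells, normal cells into healthy, pyknosed or fragmented nuclei, and pyknosed cells into mitotic or apoptotic, with tubulin, mitochondrial-mass and membrane-permeability phenotypes given as per cents of healthy-nucleus cells.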

[1] = 12 h, 1 µM, compound concentration 1 uM, replicate 1
[2] = 12 h, 1 µM, compound concentration 1 uM, replicate 2
[3] = 12 h, 10 µM, compound concentration 10 uM, replicate 1
[4] = 12 h, 10 µM, compound concentration 10 uM, replicate 2
[5] = 24 h, 1 µM, compound concentration 1 uM, replicate 1
[6] = 24 h, 1 µM, compound concentration 1 uM, replicate 2
[7] = 24 h, 10 µM, compound concentration 10 uM, replicate 1
[8] = 24 h, 10 µM, compound concentration 10 uM, replicate 2
[9] = 48 h, 1 µM, compound concentration 1 uM, replicate 1
[10] = 48 h, 1 µM, compound concentration 1 uM, replicate 2
[11] = 48 h, 10 µM, compound concentration 10 uM, replicate 1
[12] = 48 h, 10 µM, compound concentration 10 uM, replicate 2

Cc1ccc2c(c1)c1c(n2CCc2ccc(C)nc2)CCN(C)C1 [LATREPIRDINE]
Population Apoptotic (%) [1]: 53%
Population Fragmented Nuclei (%) [1]: 8%
Population Healthy Nuclei (%) [1]: 81%
Population Hoechst High Intensity Objects (%) [1]: 7%
Population Membrane Permeable-Phenotype (%) [1]: 6%
Population Mitochondria Different-Phenotype (%) [1]: 46%
Population Mitotic Cells (%) [1]: 46%
Population Normal (%) [1]: 92%
Population Pyknosed Nuclei (%) [1]: 9%
Population Tubulin-Different-Phenotype (%) [1]: 42%
Total Cell Count [1]: 147
Population Apoptotic (%) [2]: 100%
Population Fragmented Nuclei (%) [2]: 27%
Population Healthy Nuclei (%) [2]: 67%
Population Hoechst High Intensity Objects (%) [2]: 16%
Population Membrane Permeable-Phenotype (%) [2]: 5%
Population Mitochondria Different-Phenotype (%) [2]: 27%
Population Mitotic Cells (%) [2]: 0%
Population Normal (%) [2]: 83%
Population Pyknosed Nuclei (%) [2]: 4%
Population Tubulin-Different-Phenotype (%) [2]: 27%
Total Cell Count [2]: 61
Population Apoptotic (%) [3]: 47%
Population Fragmented Nuclei (%) [3]: 11%
Population Healthy Nuclei (%) [3]: 64%
Population Hoechst High Intensity Objects (%) [3]: 7%
Population Membrane Permeable-Phenotype (%) [3]: 21%
Population Mitochondria Different-Phenotype (%) [3]: 97%
Population Mitotic Cells (%) [3]: 52%
Population Normal (%) [3]: 92%
Population Pyknosed Nuclei (%) [3]: 24%
Total Cell Count [3]: 142
Population Apoptotic (%) [4]: 88%
Population Fragmented Nuclei (%) [4]: 7%
Population Healthy Nuclei (%) [4]: 65%
Population Hoechst High Intensity Objects (%) [4]: 8%
Population Membrane Permeable-Phenotype (%) [4]: 42%
Population Mitochondria Different-Phenotype (%) [4]: 100%
Population Mitotic Cells (%) [4]: 11%
Population Normal (%) [4]: 91%
Population Pyknosed Nuclei (%) [4]: 26%
Population Tubulin-Different-Phenotype (%) [4]: 100%
Total Cell Count [4]: 103
Population Apoptotic (%) [5]: 47%
Population Fragmented Nuclei (%) [5]: 6%
Population Healthy Nuclei (%) [5]: 83%
Population Hoechst High Intensity Objects (%) [5]: 3%
Population Membrane Permeable-Phenotype (%) [5]: 4%
Population Mitochondria Different-Phenotype (%) [5]: 38%
Population Mitotic Cells (%) [5]: 52%
Population Normal (%) [5]: 96%
Population Pyknosed Nuclei (%) [5]: 10%
Population Tubulin-Different-Phenotype (%) [5]: 30%
Total Cell Count [5]: 166
Population Apoptotic (%) [6]: 55%
Population Fragmented Nuclei (%) [6]: 23%
Population Healthy Nuclei (%) [6]: 67%
Population Hoechst High Intensity Objects (%) [6]: 13%
Population Membrane Permeable-Phenotype (%) [6]: 10%
Population Mitochondria Different-Phenotype (%) [6]: 27%
Population Mitotic Cells (%) [6]: 44%
Population Normal (%) [6]: 86%
Population Pyknosed Nuclei (%) [6]: 8%
Population Tubulin-Different-Phenotype (%) [6]: 14%
Total Cell Count [6]: 74
Population Apoptotic (%) [7]: 71%
Population Fragmented Nuclei (%) [7]: 12%
Population Healthy Nuclei (%) [7]: 54%
Population Hoechst High Intensity Objects (%) [7]: 8%
Population Membrane Permeable-Phenotype (%) [7]: 24%
Population Mitochondria Different-Phenotype (%) [7]: 97%
Population Mitotic Cells (%) [7]: 28%
Population Normal (%) [7]: 91%
Population Pyknosed Nuclei (%) [7]: 33%
Population Tubulin-Different-Phenotype (%) [7]: 100%
Total Cell Count [7]: 172
Population Apoptotic (%) [8]: 76%
Population Fragmented Nuclei (%) [8]: 4%
Population Healthy Nuclei (%) [8]: 56%
Population Hoechst High Intensity Objects (%) [8]: 4%
Population Membrane Permeable-Phenotype (%) [8]: 56%
Population Mitochondria Different-Phenotype (%) [8]: 100%
Population Mitotic Cells (%) [8]: 24%
Population Normal (%) [8]: 95%
Population Pyknosed Nuclei (%) [8]: 38%
Total Cell Count [8]: 119
Population Apoptotic (%) [9]: 40%
Population Fragmented Nuclei (%) [9]: 4%
Population Healthy Nuclei (%) [9]: 81%
Population Hoechst High Intensity Objects (%) [9]: 2%
Population Membrane Permeable-Phenotype (%) [9]: 6%
Population Mitochondria Different-Phenotype (%) [9]: 11%
Population Mitotic Cells (%) [9]: 59%
Population Normal (%) [9]: 97%
Population Pyknosed Nuclei (%) [9]: 13%
Population Tubulin-Different-Phenotype (%) [9]: 22%
Total Cell Count [9]: 150
Population Apoptotic (%) [10]: 60%
Population Fragmented Nuclei (%) [10]: 17%
Population Healthy Nuclei (%) [10]: 75%
Population Hoechst High Intensity Objects (%) [10]: 10%
Population Membrane Permeable-Phenotype (%) [10]: 16%
Population Mitochondria Different-Phenotype (%) [10]: 8%
Population Mitotic Cells (%) [10]: 40%
Population Normal (%) [10]: 89%
Population Pyknosed Nuclei (%) [10]: 7%
Population Tubulin-Different-Phenotype (%) [10]: 10%
Total Cell Count [10]: 68
Population Apoptotic (%) [11]: 64%
Population Fragmented Nuclei (%) [11]: 14%
Population Healthy Nuclei (%) [11]: 43%
Population Hoechst High Intensity Objects (%) [11]: 6%
Population Membrane Permeable-Phenotype (%) [11]: 28%
Population Mitochondria Different-Phenotype (%) [11]: 90%
Population Mitotic Cells (%) [11]: 35%
Population Normal (%) [11]: 93%
Population Pyknosed Nuclei (%) [11]: 41%
Population Tubulin-Different-Phenotype (%) [11]: 95%
Total Cell Count [11]: 240
Population Apoptotic (%) [12]: 62%
Population Fragmented Nuclei (%) [12]: 13%
Population Healthy Nuclei (%) [12]: 44%
Population Hoechst High Intensity Objects (%) [12]: 5%
Population Membrane Permeable-Phenotype (%) [12]: 52%
Population Mitochondria Different-Phenotype (%) [12]: 94%
Population Mitotic Cells (%) [12]: 37%
Population Normal (%) [12]: 95%
Population Pyknosed Nuclei (%) [12]: 42%
Population Tubulin-Different-Phenotype (%) [12]: 97%
Total Cell Count [12]: 156

Cc1ccc(C)c(Oc2ccncc2C(=O)N2CCN(C3CC3)c3ccccc32)c1
Population Apoptotic (%) [1]: 53%
Population Fragmented Nuclei (%) [1]: 10%
Population Healthy Nuclei (%) [1]: 77%
Population Hoechst High Intensity Objects (%) [1]: 7%
Population Normal (%) [1]: 92%
Total Cell Count [1]: 135
Population Apoptotic (%) [2]: 66%
Population Healthy Nuclei (%) [2]: 75%
Population Hoechst High Intensity Objects (%) [2]: 10%
Population Normal (%) [2]: 89%
Total Cell Count [2]: 73
Population Apoptotic (%) [3]: 48%
Population Fragmented Nuclei (%) [3]: 15%
Population Healthy Nuclei (%) [3]: 61%
Population Hoechst High Intensity Objects (%) [3]: 6%
Population Mitotic Cells (%) [3]: 51%
Population Normal (%) [3]: 93%
Total Cell Count [3]: 132
Population Apoptotic (%) [4]: 33%
Population Fragmented Nuclei (%) [4]: 6%
Population Healthy Nuclei (%) [4]: 72%
Population Hoechst High Intensity Objects (%) [4]: 3%
Population Normal (%) [4]: 96%
Total Cell Count [4]: 59
Population Apoptotic (%) [5]: 47%
Population Fragmented Nuclei (%) [5]: 8%
Population Healthy Nuclei (%) [5]: 76%
Population Hoechst High Intensity Objects (%) [5]: 3%
Population Mitotic Cells (%) [5]: 52%
Population Normal (%) [5]: 96%
Total Cell Count [5]: 137
Population Apoptotic (%) [6]: 42%
Population Fragmented Nuclei (%) [6]: 27%
Population Healthy Nuclei (%) [6]: 60%
Population Hoechst High Intensity Objects (%) [6]: 6%
Population Normal (%) [6]: 93%
Total Cell Count [6]: 71
Population Apoptotic (%) [7]: 51%
Population Healthy Nuclei (%) [7]: 50%
Population Hoechst High Intensity Objects (%) [7]: 10%
Population Mitotic Cells (%) [7]: 48%
Population Normal (%) [7]: 89%
Total Cell Count [7]: 152
Population Apoptotic (%) [8]: 53%
Population Healthy Nuclei (%) [8]: 66%
Population Hoechst High Intensity Objects (%) [8]: 7%
Population Normal (%) [8]: 92%
Total Cell Count [8]: 65
Population Apoptotic (%) [9]: 46%
Population Fragmented Nuclei (%) [9]: 4%
Population Healthy Nuclei (%) [9]: 82%
Population Hoechst High Intensity Objects (%) [9]: 3%
Population Mitotic Cells (%) [9]: 53%
Population Normal (%) [9]: 96%
Total Cell Count [9]: 139
Population Apoptotic (%) [10]: 36%
Population Fragmented Nuclei (%) [10]: 6%
Population Healthy Nuclei (%) [10]: 79%
Population Hoechst High Intensity Objects (%) [10]: 4%
Population Mitotic Cells (%) [10]: 63%
Population Normal (%) [10]: 95%
Total Cell Count [10]: 69
Population Apoptotic (%) [11]: 61%
Population Fragmented Nuclei (%) [11]: 14%
Population Healthy Nuclei (%) [11]: 42%
Population Hoechst High Intensity Objects (%) [11]: 9%
Population Mitotic Cells (%) [11]: 38%
Population Normal (%) [11]: 90%
Total Cell Count [11]: 213
Population Apoptotic (%) [12]: 33%
Population Fragmented Nuclei (%) [12]: 22%
Population Healthy Nuclei (%) [12]: 55%
Population Hoechst High Intensity Objects (%) [12]: 1%
Population Normal (%) [12]: 98%
Total Cell Count [12]: 83
